Laboratory results published in the EternaBench riboswitch data.

Tested on: MS2 coat protein
Experiment: apparent Kd, MS2 coat protein; higher = weaker binding; RNA-MaP array; FMN 200 µM where present
In short: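 The titrant was SNAP-549-labelled MS2 coat protein, run from 0.7 or 1.5 nM in doubling steps to 3 µM. It was applied to designs transcribed by stalled E. coli RNA polymerase on Illumina sequencing-chip clusters, without ligand first and then with constant ligand, in 100 mM Tris-HCl pH 7.5, 80 mM KCl, 4 mM MgCl2, BSA, DTT, yeast tRNA and Tween-20. The apparent Kd is the median of filtered per-cluster binding-curve fits, with green signal normalised to red-channel RNA signal and control-cluster median Fmax.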

[1] = designed as: ON switch for flavin mononucleotide, no ligand
[2] = ligand present: flavin mononucleotide, designed as: ON switch for flavin mononucleotide
[3] = designed as: OFF switch for flavin mononucleotide, no ligand
[4] = ligand present: flavin mononucleotide, designed as: OFF switch for flavin mononucleotide

GUAGGAAUCACAGGAUAUGCAUGCGCCGCUUCGAUCUACAUGAGGAUCACCCAUGUGUGGUCCGUGUAGAAGGGUGUUUGCUAC
apparent Kd [1]: 0.0808 µM | apparent Kd [2]: 0.0347 µM

GUAGUCAGUAAUGAAAGCCCGGGCGCAGAAGGCCAGACACAUGAGGAUCACCCAUGUAUCCCUAUGGAGGAUAUGUGUCACGUG
apparent Kd [1]: 0.113 µM | apparent Kd [2]: 0.0305 µM

GUAGUGUAGUGAGGAUAUACGAGAUCGAUAGAUCGGCGAUCCAAUUAUACAUGAGGAUCACCCAUGUAGAAGGCACUUCACUAC
apparent Kd [3]: 0.0101 µM | apparent Kd [4]: 0.0592 µM

GUAGUGUAUGUAGGAUAUGUGAAGCAAAGCUUCACAGAAGGACAUGAGGAUCACCCAUGUAUUGCAGCCUGCAAUCAGGCUGCU
apparent Kd [3]: 0.041 µM | apparent Kd [4]: 0.144 µM

GUAUAUAUUACAUGAGGAUCACCCAUGUCAGAACGGGUAAUCAGAAGGUAUUAUUAGAGAAAGGGUAAGGAUAUGAUUAUAUAU
apparent Kd [1]: 0.605 µM | apparent Kd [2]: 0.224 µM

GUAUCCGCUGAGGAUAUAAACUCCCUUGAGGGUUUAGAAGGCAGCACAUGAGGAUCACCCAUGUGGUAAGUUUG
apparent Kd [3]: 0.0171 µM | apparent Kd [4]: 0.0292 µM

GUAUCUUACCGAGGAUAUUUACGAUUAGUGUAGACAUGAGGAUCACCCAUGUGGCCUUAGUCACGGGAGAAGGCGGUUUGAUAC
apparent Kd [1]: 0.233 µM | apparent Kd [2]: 0.059 µM

GUAUGGAGUACAGGAUAUGUAAGUUUUAAGUGUAUUGGUUAUUACUUAACAACAGAAGGGUAUUACAUGAGGAUCACCCAUGUA
apparent Kd [1]: 0.0134 µM | apparent Kd [2]: 0.011 µM

GUCAAGUGAGGAUAUGAUUGUACAGCAGACUAGCGUCUGCAUCAGAAGGCACAUGAGGAUCACCCAUGUUUGUC
apparent Kd [3]: 0.0206 µM | apparent Kd [4]: 0.0171 µM

GUCAGCUCGAGAGGAUAUACAACACUGCUUCGGCAGUGUAUUAAGAUCACAUGAGGAUCACCCAUGUAGAAGGCACGAGCUGAU
apparent Kd [3]: 0.00931 µM | apparent Kd [4]: 0.0892 µM

GUCAGCUCGUCAGGAUAUACGUCACUGCUUCGGCAGUGUGGUAAGAUCACAUGAGGAUCACCCAUGUAGAAGGGACGAGCUGAA
apparent Kd [3]: 0.0118 µM | apparent Kd [4]: 0.209 µM

GUCAGCUCGUGAGGAUAUACAACACUGCUUCGGCAGUGUAUCAAGAUCACAUGAGGAUCACCCAUGUAGAAGGCACGAGCUGAU
apparent Kd [3]: 0.0132 µM | apparent Kd [4]: 0.234 µM

GUCAGCUCGUGAGGAUAUACAACACUGCUUCGGCAGUGUAUUAAGAUCACAUGAGGAUCACCCAUGUAGAAGGCACGAGCUGGU
apparent Kd [3]: 0.0146 µM | apparent Kd [4]: 0.26 µM

GUCAGCUCGUGAGGAUAUACAACACUGCUUCGGCAGUGUAUUAAGAUCACAUGAGGAUCACCCAUGUAGAAGGCACGUGCUGAU
apparent Kd [3]: 0.0125 µM | apparent Kd [4]: 0.276 µM

GUCAGCUCGUGAGGAUAUACAACACUGCUUCGGCAGUGUAUUAAGAUCACAUGAGGAUCACCCAUGUAGAAGGCCCGAGCUGAU
apparent Kd [3]: 0.0102 µM | apparent Kd [4]: 0.139 µM

GUCAGCUCGUGAGGAUAUACAACACUGCUUCGUCAGUGUAUUAAGAUCACAUGAGGAUCACCCAUGUAGAAGGCACGAGCUGAU
apparent Kd [3]: 0.0122 µM | apparent Kd [4]: 0.211 µM

GUCAGCUCGUGAGGAUAUACAACUCUGCUUCGGCAGUGUAUUAAGAUCACAUGAGGAUCACCCAUGUAGAAGGCACGAGCUGAU
apparent Kd [3]: 0.0115 µM | apparent Kd [4]: 0.177 µM

GUCAGCUCGUGAGGAUAUACAUCACUGCUUCGGCAGUGUAUUAAAUCCACAUGAGGAUCACCCAUGUAGAAGGCACGAGCUGAU
apparent Kd [3]: 0.0167 µM | apparent Kd [4]: 0.031 µM

GUCAGCUCGUGAGGAUAUACAUGUGCUGGAAACAGCACUAAUAGAAUCACAUGAGGAUCACCCAUGUAGAAGGCACGAGCUGAU
apparent Kd [3]: 0.0169 µM | apparent Kd [4]: 0.0408 µM

GUCAUGUCAGGAUAUGCUUAUGAUGGGUGCUCAGACAUGAUGCAGAAGGGACAUGAGGAUCACCCAUGUACUGU
apparent Kd [3]: 0.0625 µM | apparent Kd [4]: 0.0625 µM

GUCCCACAUGAGGAUCACCCAUGUGAGGAUAUGGAUUCGCUGGCCGUAGCCAGUGGAUCCAGAAGGCGCAUGAU
apparent Kd [3]: 0.0196 µM | apparent Kd [4]: 0.0265 µM

GUCCUACAUGAGGAUCACCCAUGUAAGGAUAUGCUAGCGGUCGGCUGACUGACUGCUAGCAGAAGGUACAUGAU
apparent Kd [3]: 0.0175 µM | apparent Kd [4]: 0.0246 µM

GUCCUACAUGAGGAUCACCCAUGUCAGGAUAUGUAGCGUCCGGGCGAUAAGGCUCGGAGCAGAAGGGACAGGUG
apparent Kd [3]: 0.0142 µM | apparent Kd [4]: 0.0162 µM

GUCCUUUCUGAGGAUAUUAUUUUUUUCGAUUGAUAAGAAGGCAGUACAUGAGGAUCACCCAUGUGGGUUGUCUG
apparent Kd [3]: 0.0268 µM | apparent Kd [4]: 0.0283 µM

GUCGCUAGAGGAUAUACAAUGGUAUAUGAUCCUAGUGACAUACAUGAGGAUCACCCAUGUAGAAGGCUAGUAAU
apparent Kd [3]: 0.0242 µM | apparent Kd [4]: 0.0217 µM

GUCGGAAACGACAAUGAUAGGACUGAGGAUAUACGUAUAAAUAUCCUCACAUGAGGAUCACCCAUGUAGAAGGCAGUCCUAUCU
apparent Kd [3]: 0.0132 µM | apparent Kd [4]: 0.167 µM

GUCGUGUGAGGAUAUGAUUUUUCGGCGGGAUUGCGACUGCUUCAGAAGGCACAUGAGGAUCACCCAUGUUUGUC
apparent Kd [3]: 0.0106 µM | apparent Kd [4]: 0.0212 µM

GUCUACCAGCUAGGAUAUGCAGUACAUUAAAAUGUAGAAGGAGCACGAUCCAGACAUGAGGAUCACCCAUGUGGGCGGUAGGCA
apparent Kd [3]: 0.0209 µM | apparent Kd [4]: 0.0186 µM

GUCUCAGUUGGCUUCAAGGGCGGUCAGGAUAUGCUAACGUACAUGAGGAUCACCCAUGUCCAAGUGCAGAAGGGACAUACGCCA
apparent Kd [1]: 0.0626 µM | apparent Kd [2]: 0.00785 µM

GUCUCGUGAGGAUAUCAUGAUUGACUUAAUUUAUUUUAGCGUGAGAAGGCACAUGAGGAUCACCCAUGUGAUUC
apparent Kd [3]: 0.0195 µM | apparent Kd [4]: 0.0213 µM

GUCUGCUCGUGAGGAUAUACAACACUGCUUCGGCAGUGUAUUAAGAUCACAUGAGGAUCACCCAUGUAGAAGGCACGAGCUGAU
apparent Kd [3]: 0.0141 µM | apparent Kd [4]: 0.252 µM

GUCUUCCUAGGAUAUACAUGAGGAUCACCCAUGUACAGUUUCGUCAAAGGAUACUCGCGUAGAAGGAGGUGGAU
apparent Kd [3]: 0.026 µM | apparent Kd [4]: 0.0507 µM

GUGAAACAUGAGGAUCACCCAUGUGAGGAUAUGUUUUAGUACUGGAGACAGUACAUCUAUAGAAGGCACAAUGG
apparent Kd [3]: 0.0683 µM | apparent Kd [4]: 0.0891 µM

GUGAACGGAGGAUAUAUAUGGGCAGCAUACGCUGCAGCUUCACAUGAGGAUCACCCAUGUAGAAGGCUGUACAC
apparent Kd [3]: 0.00764 µM | apparent Kd [4]: 0.0239 µM

GUGAAGUAAGGAUAUACAUGAGGAUCACCCAUGUGUGGGAAGGUGAUGGGAGUAGGUAGUAGAAGGUACGAGGA
apparent Kd [3]: 0.13 µM | apparent Kd [4]: 0.0766 µM

GUGACGAUGUAAGGAUAUGCUGAGGAAUACUCAGCAGAAGGUACAUGAGGAUCACCCAUGUAAAUAAUAAUAAAUAAACGUCAC
apparent Kd [3]: 0.0152 µM | apparent Kd [4]: 0.0241 µM

GUGAGGUCAGGAUAUGCAUGGCGGGACUUGCGUCGUGGCGUGCAGAAGGGACAUGAGGAUCACCCAUGUGGAGC
apparent Kd [3]: 0.0816 µM | apparent Kd [4]: 0.194 µM

GUGCACACUCGAGGAUAUCGGAGUUUUCUUCUUCGAGAAGGCGAUUCGUGCCGUGUUAUUUUGGACAUGAGGAUCACCCAUGUG
apparent Kd [1]: 0.0934 µM | apparent Kd [2]: 0.0345 µM

GUGCAGAUGUAAGGAUAUCGACUGGAUAACAGUCGAGAAGGUACAUGAGGAUCACCCAUGUAAAUGAAAGAUAAUAAACUGCAC
apparent Kd [3]: 0.0144 µM | apparent Kd [4]: 0.0249 µM

GUGCAUGUGCGAACUAACCCACAUGAGGAUCACCCAUGUAGGAGAAGGGUCCGGAGGUGCCGUGGACAGGAUAUCCUACGCCUG
apparent Kd [3]: 0.0232 µM | apparent Kd [4]: 0.0309 µM

GUGCCUAACUAGAAGGCAGCAUGCAAAGCAUUCUGAGGAUAUGGGUUCCGGAAACGGACAUGAGGAUCACCCAUGUGGCACAAA
apparent Kd [1]: 0.482 µM | apparent Kd [2]: 0.0347 µM

GUGCGAGCCACAGGAUAUCUACAAAUUUACUGUAGAGAAGGGUGACCUCGUGCACCACAUGAGGAUCACCCAUGUAACUAGGCG
apparent Kd [1]: 0.0263 µM | apparent Kd [2]: 0.053 µM

GUGCGGUGAGGAUAUACGUAGGUGAAAAUCUGUGUGUUCCUACAUGAGGAUCACCCAUGUAGAAGGCAUGGCAC
apparent Kd [3]: 0.148 µM | apparent Kd [4]: 0.0453 µM

GUGCUCAUGUAAGGAUAUGCAGCCGUUUCGGCUGCAGAAGGUACUAUAAUACAUGAGGAUCACCCAUGUCUCUAUAAUUUGGUG
apparent Kd [1]: 0.113 µM | apparent Kd [2]: 0.239 µM

GUGCUCGUGUAAGGAUAUGCAGCCGUUUCGGCUGCAGAAGGUACUAUAAUACAUGAGGAUCACCCAUGUCUCUAUAGUUUGGUG
apparent Kd [1]: 0.0274 µM | apparent Kd [2]: 0.0331 µM

GUGGCCUAGGCACAGGAUAUGUUUCUCGUAACAUGAGGAUCACCCAUGUGCCUUUGAGAUUUUAUGCAGAAGGGUGCACGCCACG
apparent Kd [1]: 0.488 µM | apparent Kd [2]: 0.0243 µM

GUGGCUAGUGCAGGAUAUUAGCGCGUGUAGUGUUGAGAAGGGCACAUGAGGAUCACCCAUGUGAUCAAUCACUGUUAAGGUCGC
apparent Kd [3]: 0.0127 µM | apparent Kd [4]: 0.0253 µM

GUGGCUGUUAGGCUUGCGUCGGCGACAGAAGGCCAACAUGAGGAUCACCCAUGUACAAAGACCAUGGAGGAUAUGUUGCCAAUG
apparent Kd [1]: 0.0582 µM | apparent Kd [2]: 0.00754 µM

GUGGUACAUGAGGAUCACCCAUGUUAGGAUAUCGCGUGAGGUUUUACUUCCGCACACGCGAGAAGGGACGUCUU
apparent Kd [3]: 0.0549 µM | apparent Kd [4]: 0.0416 µM

GUGGUCAGACAUGAGGAUCACCCAUGUGGAAUAAAUAACAACUAGGAUAUGUAAUAUAGGAUAUAACAGAAGGAGUGAUUGGUG
apparent Kd [1]: 0.168 µM | apparent Kd [2]: 0.138 µM

GUGGUCAGACAUGAGGAUCACCCAUGUGGAAUAAAUAAGGAAUAGGAUAUGGAAUAUAGGAUAUACCAGAAGGGUUGGUUGGUG
apparent Kd [1]: 0.0984 µM | apparent Kd [2]: 0.114 µM

GUGGUGUAGAUACAGGAUAUGUUGCUCGUAACAUGAGGAUCACCCAUGUAUCUAUGAGAUUAAAUGCAGAAGGGUGCACACCACG
apparent Kd [1]: 0.33 µM | apparent Kd [2]: 0.0233 µM

GUGUACAGAGGAUAUACACGAGUAGUUACGAAAGUAACUACACAUGAGGAUCACCCAUGUAGAAGGCUGUACAC
apparent Kd [3]: 0.025 µM | apparent Kd [4]: 0.0303 µM

GUGUACAGAGGAUAUACAUAAGCAUGGAAACAUGCUACUUCACAUGAGGAUCACCCAUGUAGAAGGCUGUACAC
apparent Kd [3]: 0.0145 µM | apparent Kd [4]: 0.0154 µM

GUGUACAGAGGAUAUAUAUGAGCUAGGAAACUAGCAAGAUCACAUGAGGAUCACCCAUGUAGAAGGCUGUACAC
apparent Kd [3]: 0.114 µM | apparent Kd [4]: 1.21 µM
